{
  "source": "paper PMC5538437",
  "about": "(Genes & Development, 2017)",
  "key": {"[1]": {"system": "4EHP", "assay": "Pull-down / coimmunoprecipitation with 4EHP in HEK293T cell lysates", "format": "binding, human", "details": "Western blot", "how_it_was_run": "(§1)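 Streptavidin-bead pull-down from RNase A-treated HEK293T lysates of cells expressing V5-SBP-tagged 4EHP or eIF4E (wild type or mutants). Co-bound endogenous GYF2, 4E-T and 4E-BP1 were probed; for 4EHP, co-expressed GFP-4E-BP1 was also probed, with V5-SBP-MBP as negative control. Inputs and bound fractions were analysed by Western blot with anti-V5, anti-GFP, anti-GYF2 and other antibodies, using ECL detection.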"}, "[2]": {"system": "eIF4E", "assay": "Pull-down / coimmunoprecipitation with eIF4E in HEK293T cell lysates", "format": "binding, human", "details": "streptavidin pull-down, Western blot", "how_it_was_run": "as §1"}, "[3]": {"target": "T1, 4EHP used for ITC, wild type (human, UniProt O60573 1-245)", "T1 sequence": "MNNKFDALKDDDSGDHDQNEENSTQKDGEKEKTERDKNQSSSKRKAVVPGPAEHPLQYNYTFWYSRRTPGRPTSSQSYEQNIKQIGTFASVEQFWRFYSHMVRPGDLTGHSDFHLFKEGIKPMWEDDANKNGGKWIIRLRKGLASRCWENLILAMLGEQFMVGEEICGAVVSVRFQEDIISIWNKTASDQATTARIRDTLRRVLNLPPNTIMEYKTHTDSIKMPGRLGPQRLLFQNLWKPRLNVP", "assay": "ITC"}, "[4]": {"system": "endogenous GYF1", "assay": "Pull-down of GYF1 by tagged 4EHP in HEK293T cells", "format": "binding, human", "details": "V5-SBP-4EHP, Western blot"}, "[5]": {"system": "endogenous GYF2", "assay": "Pull-down of GYF2 by tagged 4EHP in HEK293T cells", "format": "binding, human", "details": "Western blot", "how_it_was_run": "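Streptavidin pull-downs used HEK293T lysates containing RNase A and expressed V5-SBP-4EHP, wild type or mutants. V5-SBP-MBP was the negative control. Inputs (1–1.5%) and bound fractions (up to 30% for GYF2) were analysed by Western blot with anti-V5 and anti-GYF2 antibodies, using ECL detection.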"}, "[6]": {"target": "T2, 4EHP S99N used for ITC (human, UniProt O60573 1-245, S99N)", "T2 sequence": "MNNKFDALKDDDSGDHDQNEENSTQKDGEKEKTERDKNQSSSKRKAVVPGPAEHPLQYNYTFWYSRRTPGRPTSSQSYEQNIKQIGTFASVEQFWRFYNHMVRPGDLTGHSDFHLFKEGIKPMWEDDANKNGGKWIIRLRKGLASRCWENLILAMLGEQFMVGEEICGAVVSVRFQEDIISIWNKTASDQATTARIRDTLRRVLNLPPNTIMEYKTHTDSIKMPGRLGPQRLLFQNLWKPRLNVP", "assay": "ITC"}, "[7]": {"target": "T3, 4EHP-His6 (residues A52–F234), RE-LL mutant, of the competition assays (human, UniProt O60573 52-234, R103L | E149L)", "T3 sequence": "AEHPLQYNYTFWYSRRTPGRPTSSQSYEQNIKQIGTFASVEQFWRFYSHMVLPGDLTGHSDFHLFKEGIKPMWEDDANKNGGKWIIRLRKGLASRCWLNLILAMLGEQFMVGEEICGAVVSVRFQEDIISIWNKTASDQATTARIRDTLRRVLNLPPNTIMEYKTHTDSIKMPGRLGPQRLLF", "assay": "pull-down"}},
  "data": [
    {"molecule": "GYF1 A2+3*: GYF1 E86A, N95F; auxiliary site 2 mutant (listed as A2*) (protein, UniProt O75420 1-1035, looked up, variant E86A N95F) GRB10-interacting GYF protein …: MAAETLNFGPEWLRALSGGGSVASPPPSPAMPKYKLADYRYGREEMLALYVKENKVPEELQDKEFAAVLQDEPLQPLALEPLTEEAQRNFSLSVFSVAVLRLMGKGAGPPLAGTSRGRGSTRSRGRGRGDSCFYQRSIEEGDGAFGRSPREIQRSQSWDDRGERRFEKSARRDGARCGFEEGGAGPRKEHARSDSENWRSLREEQEEEEEGSWRLGAGPRRDGDRWRSASPDGGPRSAGWREHGERRRKFEFDLRGDRGGCGEEEGRGGGGSSHLRRCRAPEGFEEDKDGLPEWCLDDEDEEMGTFDASGAFLPLKKGPKEPIPEEQELDFQGLEEEEEPSEGLEEEGPEAGGKELTPLPPQEEKSSSPSPLPTLGPLWGTNGDGDETAEKEPPAAEDDIRGIQLSPGVGSSAGPPGDLEDDEGLKHLQQEAEKLVASLQDSSLEEEQFTAAMQTQGLRHSAAATALPLSHGAARKWFYKDPQGEIQGPFTTQEMAEWFQAGYFSMSLLVKRGCDEGFQPLGEVIKMWGRVPFAPGPSPPPLLGNMDQERLKKQQELAAAALYQQLQHQQFLQLVSSRQLPQCALREKAALGDLTPPPPPPPQQQQQQLTAFLQQLQALKPPRGGDQNLLPTMSRSLSVPDSGRLWDVHTSASSQSGGEASLWDIPINSSTQGPILEQLQLQHKFQERREVELRAKREEEERKRREEKRRQQQQEEQKRRQEEEELFRRKHVRQQELLLKLLQQQQAVPVPPAPSSPPPLWAGLAKQGLSMKTLLELQLEGERQLHKQPPPREPARAQAPNHRVQLGGLGTAPLNQWVSEAGPLWGGPDKSGGGSSGLGLWEDTPKSGGSLVRGLGLKNSRSSPSLSDSYSHLSGRPIRKKTEEEEKLLKLLQGIPRPQDGFTQWCEQMLHTLSATGSLDVPMAVAILKEVESPYDVHDYIRSCLGDTLEAKEFAKQFLERRAKQKASQQRQQQQEAWLSSASLQTAFQANHSTKLGPGEGSKAKRRALMLHSDPSILGYSLHGSSGEIESVDDY", "values": [
      {"measurement": "interaction with 4EHP in cells, overexpressed binding partner", "setting": "[1]; HEK293T cells, GFP-tagged protein and V5-SBP-4EHP", "value": "did not affect binding to overexpressed 4EHP in human cells"}
    ]},
    {"molecule": "4E-T: Hs 4E-T Q9NRA8, full-length (1–985) (protein) MDRRSMGETESGDAFLDLKKPPASKCPHRYTKEELLDIKELPHSKQRPSCLSEKYDSDGVWDPEKWHASLYPASGRSSPVESLKKELDTDRPSLVRRIVDPRERVKEDDLDVVLSPQRRSFGGGCHVTAAVSSRRSGSPLEKDSDGLRLLGGRRIGSGRIISARTFEKDHRLSDKDLRDLRDRDRERDFKDKRFRREFGDSKRVFGERRRNDSYTEEEPEWFSAGPTSQSETIELTGFDDKILEEDHKGRKRTRRRTASVKEGIVECNGGVAEEDEVEVILAQEPAADQEVPRDAVLPEQSPGDFDFNEFFNLDKVPCLASMIEDVLGEGSVSASRFSRWFSNPSRSGSRSSSLGSTPHEELERLAGLEQAILSPGQNSGNYFAPIPLEDHAENKVDILEMLQKAKVDLKPLLSSLSANKEKLKESSHSGVVLSVEEVEAGLKGLKVDQQVKNSTPFMAEHLEETLSAVTNNRQLKKDGDMTAFNKLVSTMKASGTLPSQPKVSRNLESHLMSPAEIPGQPVPKNILQELLGQPVQRPASSNLLSGLMGSLEPTTSLLGQRAPSPPLSQVFQTRAASADYLRPRIPSPIGFTPGPQQLLGDPFQGMRKPMSPITAQMSQLELQQAALEGLALPHDLAVQAANFYQPGFGKPQVDRTRDGFRNRQQRVTKSPAPVHRGNSSSPAPAASITSMLSPSFTPTSVIRKMYESKEKSKEEPASGKAALGDSKEDTQKASEENLLSSSSVPSADRDSSPTTNSKLSALQRSSCSTPLSQANRYTKEQDYRPKATGRKTPTLASPVPTTPFLRPVHQVPLVPHVPMVRPAHQLHPGLVQRMLAQGVHPQHLPSLLQTGVLPPGMDLSHLQGISGPILGQPFYPLPAASHPLLNPRPGTPLHLAMVQQQLQRSVLHPPGSGSHAAAVSVQTTPQNVPSRSGLPHMHSQLEHRPSQRSSSPVGLAKWFGSDVLQQPLPSMPAKVISVDELEYRQ", "values": [
      {"measurement": "interaction with eIF4E in cell lysates", "setting": "[2]", "value": "interacted with both eIF4E and 4EHP"},
      {"measurement": "interaction with 4EHP in cell lysates, endogenous binding partner", "setting": "[1]; HEK293T cell lysates, streptavidin pull-down", "value": "interacted with both eIF4E and 4EHP"}
    ]},
    {"molecule": "KYKLADYRYGREEMLALFLKDNKIPSDLLDKEFLPILQ", "note": "[GYF2 C+L+NC peptide, ITC]", "values": [
      {"measurement": "Kd", "setting": "[3]", "value": 14, "unit": "nM"}
    ]},
    {"molecule": "4EHP RE-LL: 4EHP R103L, E149L; auxiliary surface mutant (protein) MNNKFDALKDDDSGDHDQNEENSTQKDGEKEKTERDKNQSSSKRKAVVPGPAEHPLQYNYTFWYSRRTPGRPTSSQSYEQNIKQIGTFASVEQFWRFYSHMVLPGDLTGHSDFHLFKEGIKPMWEDDANKNGGKWIIRLRKGLASRCWLNLILAMLGEQFMVGEEICGAVVSVRFQEDIISIWNKTASDQATTARIRDTLRRVLNLPPNTIMEYKTHTDSIKMPGRLGPQRLLFQNLWKPRLNVP", "values": [
      {"measurement": "binding to endogenous GYF1", "setting": "[4]", "value": "disrupted binding to endogenous GYF1"},
      {"measurement": "binding to endogenous GYF2", "setting": "[5]", "value": "strongly reduced binding to endogenous GYF2"}
    ]},
    {"molecule": "4EHP S99N: 4EHP S99N; dorsal surface mutant (protein, UniProt O60573 1-245, looked up, variant S99N) Eukaryotic translation …: MNNKFDALKDDDSGDHDQNEENSTQKDGEKEKTERDKNQSSSKRKAVVPGPAEHPLQYNYTFWYSRRTPGRPTSSQSYEQNIKQIGTFASVEQFWRFYNHMVRPGDLTGHSDFHLFKEGIKPMWEDDANKNGGKWIIRLRKGLASRCWENLILAMLGEQFMVGEEICGAVVSVRFQEDIISIWNKTASDQATTARIRDTLRRVLNLPPNTIMEYKTHTDSIKMPGRLGPQRLLFQNLWKPRLNVP", "values": [
      {"measurement": "binding to endogenous GYF2", "setting": "[5]", "value": "Binding of GYF2 was not affected by the S99N mutation"}
    ]},
    {"molecule": "4EHP cap: 4EHP W124A; cap-binding pocket mutant (protein, UniProt O60573 1-245, looked up, variant W124A) Eukaryotic translation …: MNNKFDALKDDDSGDHDQNEENSTQKDGEKEKTERDKNQSSSKRKAVVPGPAEHPLQYNYTFWYSRRTPGRPTSSQSYEQNIKQIGTFASVEQFWRFYSHMVRPGDLTGHSDFHLFKEGIKPMAEDDANKNGGKWIIRLRKGLASRCWENLILAMLGEQFMVGEEICGAVVSVRFQEDIISIWNKTASDQATTARIRDTLRRVLNLPPNTIMEYKTHTDSIKMPGRLGPQRLLFQNLWKPRLNVP", "values": [
      {"measurement": "binding to endogenous GYF2", "setting": "[5]", "value": "still binds to GYF1/2"}
    ]},
    {"molecule": "TRIIYDRKFLMECRNSPVTKTPPRDLPTIPGVTS", "note": "[4E-BP1 peptide, ITC]", "values": [
      {"measurement": "Kd", "setting": "[6]", "value": 4, "unit": "nM"},
      {"measurement": "Kd", "setting": "[3]", "value": 55, "unit": "nM"}
    ]},
    {"molecule": "TRIIYDRKFLMECRNSPVTKTPPRDLPTIPGVTS (domain or fragment)", "note": "[4E-BP1 peptide (residues T50–S83) with C-terminal GB1 tag, of the competition assays]", "values": [
      {"measurement": "binding result", "setting": "[7]", "value": "binds"}
    ]}
  ]
}
